Source: ChEMBL document CHEMBL3044828, “Synthesis of 1-acyl-3-isopropenylbenzimidazolone derivatives and their activity against Botrytis cinerea” (J Agric Food Chem, 2010)
≈ marks a conversion by molar mass, not a printed value.

Tested on: Botrytis cinerea
Assay: Fungicidal activity against Botryotinia fuckeliana assessed as inhibition of spore germination at 25 degC after 6 hr by microscopic analysis
Assay type: functional, organism-based
Method in brief: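 B. cinerea strain from a university plant disease institute, grown 2 weeks at 20 °C on PDA; conidia scraped into sterile water, filtered through cheesecloth, suspended in 0.1% Tween 20 and adjusted to 1.0 × 10⁶ spores/mL. Samples taken up in methanol and diluted in sterile water to a concentration series (methanol <1% final); 1% methanol control. 10 μL spore–sample aliquots on glass slides in triplicate, moist chamber, germination scored microscopically.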

| Structure (SMILES) | IC50 [µg/mL] |
| --- | --- |
| C=C(C)n1c(=O)n(C(=O)c2ccco2)c2ccccc21 | 104 (≈ 387 µM) |
| C=C(C)n1c(=O)n(C(=O)c2ccncc2)c2ccccc21 | 152 (≈ 544 µM) |
| C=C(C)n1c(=O)n(C(=O)CCCCC)c2ccccc21 | 129 (≈ 475 µM) |
| C=C(C)n1c(=O)n(C(=O)C(C)C)c2ccccc21 | 134 (≈ 548 µM) |
| C=C(C)n1c(=O)n(C(=O)C(CC)CC)c2ccccc21 | 277 (≈ 1020 µM) |
| C=C(C)n1c(=O)n(C(=O)CCC(C)C)c2ccccc21 | 335 (≈ 1230 µM) |
| C=C(C)n1c(=O)n(C(=O)Cc2ccccc2)c2ccccc21 | 168 (≈ 576 µM) |
| C=C(C)n1c(=O)n(C(=O)Cc2ccc(Cl)cc2)c2ccccc21 | 17.3 (≈ 52.8 µM) |
| C=C(C)n1c(=O)n(C(=O)Cc2ccc3ccccc3c2)c2ccccc21 | > 500 |
| C=C(C)n1c(=O)n(C(=O)CCc2ccccc2)c2ccccc21 | 126 (≈ 410 µM) |
| C=C(C)n1c(=O)n(C(=O)C(CC)c2ccccc2)c2ccccc21 (configuration not stated) | 186 (≈ 580 µM) |
| C=C(C)n1c(=O)n(C(=O)Cc2ccc(OC)cc2)c2ccccc21 | 118 (≈ 366 µM) |
| C=C(C)n1c(=O)n(C(=O)COc2ccccc2)c2ccccc21 | 303 (≈ 983 µM) |
| C=C(C)n1c(=O)n(C(=O)COc2ccc(Cl)cc2)c2ccccc21 | 108 (≈ 315 µM) |
| C=C(C)n1c(=O)n(C(=O)CCCc2c[nH]c3ccccc23)c2ccccc21 | 302 (≈ 839 µM) |
| C=CC(=O)n1c(=O)n(C(=C)C)c2ccccc21 | 32.2 (≈ 141 µM) |
| C=C(C)C(=O)n1c(=O)n(C(=C)C)c2ccccc21 | 64 (≈ 264 µM) |
| C=C(C)n1c(=O)n(C(=O)c2ccccc2)c2ccccc21 | 81.9 (≈ 294 µM) |
| C=C(C)n1c(=O)n(C(=O)c2ccc([N+](=O)[O-])cc2)c2ccccc21 | 93.3 (≈ 289 µM) |
| C=C(C)n1c(=O)n(C(=O)c2ccccc2[N+](=O)[O-])c2ccccc21 | 442 (≈ 1370 µM) |
| C=C(C)n1c(=O)n(C(=O)c2ccc(Cl)cc2)c2ccccc21 | 66.8 (≈ 214 µM) |
| C=C(C)n1c(=O)n(C(=O)c2ccccc2Cl)c2ccccc21 | 17.2 (≈ 54.9 µM) |
| C=C(C)n1c(=O)n(C(C)=O)c2ccccc21 | > 500 |
| C=C(C)n1c(=O)n(C(=O)CC)c2ccccc21 | > 500 |
| C=C(C)n1c(=O)n(C(=O)CCC)c2ccccc21 | > 500 |
| C=C(C)n1c(=O)n(C(=O)CCCC)c2ccccc21 | 254 (≈ 984 µM) |
| Cc1cc(C)nc(Nc2ccccc2)n1 [PYRIMETHANIL] | 209 (≈ 1050 µM) |
